Source: ChEMBL document CHEMBL1142963, “Novel sigma receptor ligands: synthesis and biological profile” (J Med Chem, 2007)
pKi: −log10 of the molar value. The source made the active and inactive calls. No cut-off for these calls is given here.

Experiments:
[1] = biological target: Sigma non-opioid intracellular receptor 1 (Cavia porcellus, UniProt Q60492); assay: Displacement of [3H](+)-pentazocine from guinea pig brain sigma 1 receptor
[2] = Displacement of [3H]DTG rom guinea pig brain sigma 2 receptor; set-up: species or system Cavia porcellus
Rattus norvegicus [3] = species: Rattus norvegicus; assay: Increase in TG-2 expression in albino Wistar rat primary astroglial cells at 25 uM after 24 hrs; type: functional
How it was run: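 Primary Wistar rat astrocytes at 14 DIV were exposed to ligand 25 µM for 24 h. Densitometric percentage of TG-2 versus untreated control; HUVEC extract as positive control. Mean ± SD of four experiments.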

Rattus norvegicus [4] = species: Rattus norvegicus; assay: Increase in TG-2 expression in albino Wistar rat primary 14 DIV astroglial cell at 25 uM after 24 hrs by CLSM analysis; type: functional
How it was run: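 Astrocytes at 14 DIV were treated with 25 µM for 24 h and fixed in 4% paraformaldehyde for 20 min. They were blocked with 1% normal serum for 1 h, then incubated overnight with anti-TG-2 monoclonal (1:500), followed by FITC and TRITC anti-IgG (1:64, 2 h each). Confocal imaging at fixed settings measured cytosolic and nuclear fluorescence intensity versus control after nonspecific subtraction.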

D(1A) dopamine receptor = D(1A) dopamine receptor (Rattus norvegicus, UniProt P18901); assay: Displacement of [3H]SCH-23390 from rat striatum dopamine D1 receptor
How it was run: (§1)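 Rat brain tissue by target: striatum for D1, D2 and DAT; olfactory tubercle for D3; cortex for muscarinic, 5-HT3, 5-HT2A, α1, α2, H1, NMDA and SERT; guinea pig cortex for 5-HT4. Inhibitors at seven to nine concentrations. After incubation, samples were filtered on glass fibre filters, washed three times with ice-cold buffer and counted by liquid scintillation. Ki values were derived by curve fitting.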

D(2) dopamine receptor = D(2) dopamine receptor (Rattus norvegicus, UniProt P61169); assay: Displacement of [3H]spiperone from rat striatum dopamine D2 receptor; how it was run: as §1
D(3) dopamine receptor = D(3) dopamine receptor (Rattus norvegicus, UniProt P19020); assay: Displacement of [3H]7OH-DPAT from rat olfactory tubercle dopamine D3 receptor; type: tissue-based; how it was run: as §1
[5] = biological target: 5-hydroxytryptamine receptor 4 (Cavia porcellus, UniProt O70528); assay: Displacement of [3H][…] from guinea pig cortex 5HT4 receptor; how it was run: as §1
[6] = biological target: T1, Adrenergic receptor alpha-2 (Rattus norvegicus, UniProt P22086+P19328+P22909); assay: Displacement of 3H]RX821002 from rat cortex adrenergic alpha-2 receptor; how it was run: as §1
T1 sequence (P22086 whole entry): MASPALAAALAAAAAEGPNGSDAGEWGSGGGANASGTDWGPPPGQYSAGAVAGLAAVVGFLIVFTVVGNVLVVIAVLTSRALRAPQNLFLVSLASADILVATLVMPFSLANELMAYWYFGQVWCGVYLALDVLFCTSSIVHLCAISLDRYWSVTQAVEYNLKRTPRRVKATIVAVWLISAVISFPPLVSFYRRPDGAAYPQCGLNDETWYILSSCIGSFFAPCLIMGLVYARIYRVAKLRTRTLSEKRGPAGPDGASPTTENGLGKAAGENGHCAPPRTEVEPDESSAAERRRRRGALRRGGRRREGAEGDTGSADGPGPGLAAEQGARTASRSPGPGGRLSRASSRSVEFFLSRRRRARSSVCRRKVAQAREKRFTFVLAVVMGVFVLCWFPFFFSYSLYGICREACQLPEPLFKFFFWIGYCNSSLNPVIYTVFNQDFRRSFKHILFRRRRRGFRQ
T1 sequence (P19328 whole entry): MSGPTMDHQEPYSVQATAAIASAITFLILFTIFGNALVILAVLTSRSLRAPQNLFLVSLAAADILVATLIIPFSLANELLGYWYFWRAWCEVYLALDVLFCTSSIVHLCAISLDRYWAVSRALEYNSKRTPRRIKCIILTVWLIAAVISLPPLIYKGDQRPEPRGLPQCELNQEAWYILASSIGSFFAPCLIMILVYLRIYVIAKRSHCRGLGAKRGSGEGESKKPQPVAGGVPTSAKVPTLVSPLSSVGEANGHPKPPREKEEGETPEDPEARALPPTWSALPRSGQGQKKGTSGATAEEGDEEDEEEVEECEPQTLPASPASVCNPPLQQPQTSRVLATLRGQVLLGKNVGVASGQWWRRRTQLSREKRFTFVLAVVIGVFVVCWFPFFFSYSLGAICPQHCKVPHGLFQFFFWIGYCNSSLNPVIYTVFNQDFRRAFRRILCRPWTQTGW
T1 sequence (P22909 whole entry): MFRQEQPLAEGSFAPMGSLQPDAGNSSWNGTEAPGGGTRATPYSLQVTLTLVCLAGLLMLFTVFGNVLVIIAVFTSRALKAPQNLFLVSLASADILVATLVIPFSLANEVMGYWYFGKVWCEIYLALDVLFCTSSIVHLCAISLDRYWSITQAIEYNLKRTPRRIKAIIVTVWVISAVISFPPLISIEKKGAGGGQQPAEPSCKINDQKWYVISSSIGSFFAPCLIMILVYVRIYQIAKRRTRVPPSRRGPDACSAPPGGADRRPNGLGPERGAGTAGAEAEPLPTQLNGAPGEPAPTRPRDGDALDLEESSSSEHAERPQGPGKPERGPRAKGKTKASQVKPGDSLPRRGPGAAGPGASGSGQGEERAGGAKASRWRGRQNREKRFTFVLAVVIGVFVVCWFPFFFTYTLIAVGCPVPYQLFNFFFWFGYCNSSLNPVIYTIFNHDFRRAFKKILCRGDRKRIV

[7] = biological target: Muscarinic acetylcholine receptor; assay: Displacement of [3H]QNB from rat cortex muscarinic receptor; how it was run: as §1
Histamine H1 receptor = Histamine H1 receptor (Rattus norvegicus, UniProt P31390); assay: Displacement of [3H]pyrilamine from rat cortex histamine H1 receptor; how it was run: as §1
[8] = biological target: Sodium-dependent dopamine transporter (Rattus norvegicus, UniProt P23977); assay: Displacement of [3H]WIN-35428 from rat striatum DAT; how it was run: as §1
[9] = biological target: Sodium-dependent serotonin transporter (Rattus norvegicus, UniProt P31652); assay: Displacement of [3H]citalopram from rat cortex SERT; how it was run: as §1
Sequence of Sodium-dependent serotonin transporter (P31652 whole entry): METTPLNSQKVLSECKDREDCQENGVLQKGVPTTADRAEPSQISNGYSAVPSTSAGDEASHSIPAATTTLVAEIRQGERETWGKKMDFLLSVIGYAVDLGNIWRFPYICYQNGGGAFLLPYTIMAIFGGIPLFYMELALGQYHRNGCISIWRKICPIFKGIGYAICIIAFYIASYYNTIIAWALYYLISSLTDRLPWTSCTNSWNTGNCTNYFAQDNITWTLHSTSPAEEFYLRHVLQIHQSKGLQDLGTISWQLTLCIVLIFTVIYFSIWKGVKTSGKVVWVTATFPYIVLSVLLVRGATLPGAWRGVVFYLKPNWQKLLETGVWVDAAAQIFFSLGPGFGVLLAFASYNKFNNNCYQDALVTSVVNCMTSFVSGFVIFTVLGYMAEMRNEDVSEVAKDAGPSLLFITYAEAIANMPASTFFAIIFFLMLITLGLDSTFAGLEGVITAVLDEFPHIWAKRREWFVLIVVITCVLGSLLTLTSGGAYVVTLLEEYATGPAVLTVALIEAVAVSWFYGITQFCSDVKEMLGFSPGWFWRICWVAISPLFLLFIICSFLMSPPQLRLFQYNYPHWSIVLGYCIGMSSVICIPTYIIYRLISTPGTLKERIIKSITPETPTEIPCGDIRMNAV

Sequence of Sodium-dependent dopamine transporter (P23977 whole entry): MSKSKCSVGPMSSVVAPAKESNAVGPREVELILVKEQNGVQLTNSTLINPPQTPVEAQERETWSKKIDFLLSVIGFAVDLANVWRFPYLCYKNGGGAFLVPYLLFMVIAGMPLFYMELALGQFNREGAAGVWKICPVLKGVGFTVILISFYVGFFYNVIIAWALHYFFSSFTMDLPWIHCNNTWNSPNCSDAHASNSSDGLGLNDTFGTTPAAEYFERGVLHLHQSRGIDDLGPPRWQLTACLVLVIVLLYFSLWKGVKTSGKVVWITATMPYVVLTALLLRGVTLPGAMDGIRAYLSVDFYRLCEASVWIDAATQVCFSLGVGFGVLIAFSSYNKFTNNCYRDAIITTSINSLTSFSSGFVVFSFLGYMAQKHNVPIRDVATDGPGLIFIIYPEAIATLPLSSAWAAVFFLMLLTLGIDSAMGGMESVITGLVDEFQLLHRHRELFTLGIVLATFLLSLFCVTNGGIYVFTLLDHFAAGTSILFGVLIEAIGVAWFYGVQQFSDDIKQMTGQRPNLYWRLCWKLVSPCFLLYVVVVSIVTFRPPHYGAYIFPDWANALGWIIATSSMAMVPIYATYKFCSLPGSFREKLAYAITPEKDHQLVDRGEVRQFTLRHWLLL
Sequence of D(3) dopamine receptor (P19020 whole entry): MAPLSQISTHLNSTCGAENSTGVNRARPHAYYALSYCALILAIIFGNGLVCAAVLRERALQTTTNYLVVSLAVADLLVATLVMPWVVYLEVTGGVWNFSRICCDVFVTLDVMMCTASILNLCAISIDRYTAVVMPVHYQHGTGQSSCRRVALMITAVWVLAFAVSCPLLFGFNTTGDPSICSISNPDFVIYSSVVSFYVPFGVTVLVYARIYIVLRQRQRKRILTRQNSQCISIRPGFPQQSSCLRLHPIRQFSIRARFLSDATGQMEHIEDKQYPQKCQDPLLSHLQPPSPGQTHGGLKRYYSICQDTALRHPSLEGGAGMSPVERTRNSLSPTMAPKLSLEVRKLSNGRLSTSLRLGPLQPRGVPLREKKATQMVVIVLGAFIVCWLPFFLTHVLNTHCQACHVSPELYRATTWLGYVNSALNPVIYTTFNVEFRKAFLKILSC
Sequence of D(2) dopamine receptor (P61169 whole entry): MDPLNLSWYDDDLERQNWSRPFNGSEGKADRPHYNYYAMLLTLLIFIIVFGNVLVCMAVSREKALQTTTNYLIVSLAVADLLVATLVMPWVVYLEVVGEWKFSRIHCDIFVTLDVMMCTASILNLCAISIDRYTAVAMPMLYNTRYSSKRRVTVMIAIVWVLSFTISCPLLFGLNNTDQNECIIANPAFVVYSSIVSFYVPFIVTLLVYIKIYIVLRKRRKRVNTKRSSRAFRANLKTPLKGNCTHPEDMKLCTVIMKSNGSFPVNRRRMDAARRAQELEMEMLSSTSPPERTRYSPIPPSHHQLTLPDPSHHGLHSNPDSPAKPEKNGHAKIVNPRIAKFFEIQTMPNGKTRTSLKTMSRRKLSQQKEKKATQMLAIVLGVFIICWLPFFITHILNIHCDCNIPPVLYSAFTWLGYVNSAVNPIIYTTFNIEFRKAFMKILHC
Sequence of D(1A) dopamine receptor (P18901 whole entry): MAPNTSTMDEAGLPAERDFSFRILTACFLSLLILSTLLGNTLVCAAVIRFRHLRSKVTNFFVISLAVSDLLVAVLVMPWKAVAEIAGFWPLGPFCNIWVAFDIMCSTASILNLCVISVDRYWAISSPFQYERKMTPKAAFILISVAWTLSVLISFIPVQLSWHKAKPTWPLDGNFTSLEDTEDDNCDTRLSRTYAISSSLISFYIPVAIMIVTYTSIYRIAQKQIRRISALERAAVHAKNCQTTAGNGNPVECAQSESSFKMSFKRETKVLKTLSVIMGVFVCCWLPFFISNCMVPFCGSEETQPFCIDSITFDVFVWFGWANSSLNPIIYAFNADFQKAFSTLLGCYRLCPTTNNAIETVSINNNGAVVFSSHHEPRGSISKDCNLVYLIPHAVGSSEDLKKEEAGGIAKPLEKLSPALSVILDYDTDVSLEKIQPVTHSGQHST
Sequence of Histamine H1 receptor (P31390 whole entry): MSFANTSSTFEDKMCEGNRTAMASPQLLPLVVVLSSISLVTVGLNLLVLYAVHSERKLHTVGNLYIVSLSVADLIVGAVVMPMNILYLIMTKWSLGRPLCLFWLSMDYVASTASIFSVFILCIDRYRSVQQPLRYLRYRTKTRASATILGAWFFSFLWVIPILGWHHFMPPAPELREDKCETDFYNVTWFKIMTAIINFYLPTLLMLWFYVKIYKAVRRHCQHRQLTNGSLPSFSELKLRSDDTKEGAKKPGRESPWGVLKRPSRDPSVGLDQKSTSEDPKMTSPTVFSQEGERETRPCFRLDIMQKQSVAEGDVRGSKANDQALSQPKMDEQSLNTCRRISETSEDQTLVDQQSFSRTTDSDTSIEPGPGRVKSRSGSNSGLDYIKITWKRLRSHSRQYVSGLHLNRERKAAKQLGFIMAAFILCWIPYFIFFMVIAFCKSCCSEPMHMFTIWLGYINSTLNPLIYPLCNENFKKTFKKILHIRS
Sequence of Sigma non-opioid intracellular receptor 1 (Q60492 whole entry): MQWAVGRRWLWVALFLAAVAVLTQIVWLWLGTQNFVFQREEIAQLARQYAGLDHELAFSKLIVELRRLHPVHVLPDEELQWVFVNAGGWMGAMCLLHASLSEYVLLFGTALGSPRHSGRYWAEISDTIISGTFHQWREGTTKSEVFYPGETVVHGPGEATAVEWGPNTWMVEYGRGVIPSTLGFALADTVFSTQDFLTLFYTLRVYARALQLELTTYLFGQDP
Sequence of 5-hydroxytryptamine receptor 4 (O70528 whole entry): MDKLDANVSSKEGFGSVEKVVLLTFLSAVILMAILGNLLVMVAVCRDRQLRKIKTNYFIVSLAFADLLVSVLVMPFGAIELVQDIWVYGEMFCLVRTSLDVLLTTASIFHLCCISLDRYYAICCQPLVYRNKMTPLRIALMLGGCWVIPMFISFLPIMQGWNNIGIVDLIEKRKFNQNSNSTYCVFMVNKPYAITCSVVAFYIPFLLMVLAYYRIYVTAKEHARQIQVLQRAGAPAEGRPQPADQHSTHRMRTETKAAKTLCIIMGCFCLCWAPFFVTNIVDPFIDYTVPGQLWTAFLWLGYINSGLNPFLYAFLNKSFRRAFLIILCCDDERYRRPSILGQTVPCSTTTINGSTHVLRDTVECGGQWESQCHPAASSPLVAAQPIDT

SMILES: COC(=O)C1(c2ccc(C)cc2)CC1CN1CCC(O)(c2ccccc2)CC1 (stereo not drawn)
- pKi [1]: 8.82
- pKi [2]: 7.29
- Activity (Rattus norvegicus [3]): Active
- Activity (Rattus norvegicus [4]): Active
- pKi (D(1A) dopamine receptor): < 5.00
- pKi (D(2) dopamine receptor): 5.89
- pKi (D(3) dopamine receptor): 5.31
- pKi [5]: < 5.00
- Ki [6]: 9.414 µM
- Ki [7]: > 10 µM
- pKi (Histamine H1 receptor): 5.85
- pKi [8]: < 5.00
- pKi [9]: < 5.00
